Source: PubChem BioAssay (several laboratories)
Most compounds without a hit are left out; they make up all but 1% or so of the library.
Arrestin-AP2 inh: human beta-arrestin and AP2 interaction inhibition; AID 504490; inhibition, % at 10 µM; FITC-arrestin peptide / GST-AP2 beads, flow cytometry; AP2 beta2 appendage carries R879A mutation; 0.31% of 340,000 active;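 active = inhibition above a set limit, near 3 SD of compounds lacking own fluorescence, cut at about 54% in these data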;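 also: plate controls were DMSO wells for no effect and 5 µM unlabelled arrestin peptide for full effect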
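Test system: GST-tagged AP2 beta2-adaptin appendage (R879A) on 4 µm glutathione beads; also added: fluorescein-tagged arrestin peptide at 50 nM final; timing: 12 min plus 1 h, RT; signal: flow cytometry, FL1 (488/535 nm); read-out: percent drop in bead-associated FITC signal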
p-CIP stab down: lowers stability of the mouse p/CIP coactivator protein; Q05BA5; F442A p/CIP-EGFP cells, EGFP fluorescence, 16 h; decrease of EGFP signal, % at 10 µM; 0.01% of 290,000 active;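 active = EGFP signal decrease of at least 30% at 10 µM or well 3 SD below plate mean, unless failing retest; inactive = the rest, including hits failing retest or dose response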
Fh CTSL1 inh: blocks F. hepatica cathepsin L1 in PFM18AAP counter-screen; 0.49% of 300,000 active; recombinant F. hepatica cathepsin L1, Z-Leu-Arg-MCA fluorescence; AID 1906; inhibition, % at 5.96 µM;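 active = inhibition above the mean of all tested compounds plus 3 SD, set per screening campaign, cut at about 17% in these data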;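 also: 0% = plate median of test compound wells and 100% = 1 µM Z-Phe-Ala-diazomethylketone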
Hep lipid drop: modulators of hepatic lipid droplet formation. AID 1656. inhibition, % at 6.5 µM. AML12 mouse hepatocytes, oleate lipid droplets, BODIPY imaging. 0.4% of 240,000 active;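 active = lipid droplet intensity inhibited by at least 50%, with more than 500 cells counted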
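Technique: fluorescence imaging, 20x objective, two fields per well / Assay system: AML12 hepatocytes (mouse) / Measure: % inhibition of lipid droplet signal / Doses: 6.5 µM single-point dosing / Incubation: overnight exposure / Reagent: 100 µM oleic acid challenge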
Hep lipid conf: hepatic lipid droplet formation inhibition, confirmed. shares compounds with Hep lipid drop. 65% of 870 active. AML12 mouse hepatocytes, BODIPY lipid droplet imaging; droplets induced with 100 µM oleic acid. AID 463183. inhibition, % at 5.2 µM;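 active = inhibition of lipid droplet metric at least 50%, with more than 300 cells in each of four replicates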;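 also: plate controls were DMSO with oleic acid for no effect and 5 µM Triacsin-C for full effect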
AML12 cytotox: AML12 hepatocyte cytotoxicity (counter-screen) | shares compounds with Hep lipid drop | AML12 mouse hepatocytes, DAPI nuclear morphology cytotoxicity imaging; active compounds read high; cells fed 100 µM oleate overnight | z-score at 5 µM | 3% of 870 active | AID 463200; in the data active = z-score above about 6.3;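 also: compound exposure lasted overnight at 37 °C before fixation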
AML12 tox conf: AML12 hepatocyte cytotoxicity, confirmed; shares compounds with Hep lipid drop; AML12 mouse hepatocyte viability, ATP luminescence; cells loaded with 100 µM oleic acid; cytotoxicity, % at 50 µM; 530 tested, under 10 active;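 active = cytotoxicity above 50% in each of four replicates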;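 also: compound exposure lasted overnight at 37 °C before the ATP read; 0% = DMSO-treated cells and 100% = wells with no cells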
Arr AP2 CP1: human beta-arrestin and AP2 interaction inhibition, cherry pick | shares compounds with Arrestin-AP2 inh | GST-AP2 beads, FITC arrestin peptide binding, flow cytometry; GST-fused beta2-adaptin appendage, R879A mutant | inhibition, % at 10 µM | 2% of 1,300 active | AID 504908;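 active = inhibition above a set limit, roughly 3 SD of non-fluorescent compound noise, cut at about 38% in these data; inactive = inhibition at or below that limit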;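 also: loss of bead fluorescence from 50 nM FITC arrestin peptide bound to appendage; 0% = negative control wells and 100% = excess unlabelled arrestin peptide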
GST GSH counter: counter-screen for beta-arrestin AP2 inhibitors: GST-GSH bead binding; shares compounds with Arrestin-AP2 inh; GST-fluorescein binding to GSH beads, fluorescence; inhibition, % at 10 µM; 2% of 1,300 active; AID 588338;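 active = inhibition above 50%, about 3 SD of the inhibition seen with non-fluorescent compounds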;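 also: fluorescein maleimide labelled GST captured on 4 micron glutathione beads; higher means more loss of bead fluorescence from quenching or blocked binding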
* = called active by the depositor; . = not tested or not shown.

SMILES	Arrestin-AP2 inh	p-CIP stab down	Fh CTSL1 inh	Hep lipid drop	Hep lipid conf	AML12 cytotox	Arr AP2 CP1	GST GSH counter	others
CC(C)Cn1c(N)c(C(=O)COC(=O)c2ccc(F)cc2)c(=O)n(C)c1=O	13	-16	2	12	.	.	3	-7
CC(CCc1ccccc1)NC(=O)CCCCCNc1nc(=S)[nH]c2ccccc12 (stereo not drawn)	.	-5	3	-16	.	.	.	.
CN(C)/C=C1\C(=O)N(c2ccc(Oc3ccccc3)cc2)CS1=O (stereo not drawn)	4	9	0	.	.	.	.	.
CCC(C)NC(=O)C1CCC(CNS(=O)(=O)c2cccc3nsnc23)CC1 (stereo not drawn)	54*	-11	1	-14	.	.	2	1
COc1ccc(OCCC(=O)Nc2nccs2)cc1	54*	4	-4	6	.	.	-4	1
CC(C)C(=O)N(Nc1nc2ccccc2s1)C(=O)C(C)C	-30	-2	-6	72*	70*	0.056	.	.	AML12 tox conf=8
CC1(C)Oc2ccc3ccc(=O)oc3c2/C(=C/Nc2ccc(O)cc2)C1=O	55*	4	-2	56*	94*	-0.42	-10	-4	AML12 tox conf=-12
CCN(CC)C(=O)c1cccc(NC(=O)C2=COCCO2)c1	68*	.	.	.	.	.	-12	-5
COCCN1C(=O)/C(=C/c2ccc(N3CCCC3)cc2C)SC1=S	103*	-558	2	105*	105*	-0.08	-21	-2
CC1CCN(S(=O)(=O)c2ccc(C(=O)NC3CCS(=O)(=O)C3)cc2)CC1 (stereo not drawn)	4	.	1	.	.	.	.	.
CCc1ccc2[nH]c(=O)c(CN(CCN(CC)CC)C(=O)NC3CCCCC3)cc2c1	76*	-3	0	.	.	.	8	-7
O=C(CSc1nc2ccccc2[nH]1)N1c2ccccc2Sc2ccccc21	0	6	-5	7	.	.	.	.
CC(=O)Nc1ccc(NC(=O)CSc2nc3ccccc3nc2N2CCCCC2)cc1	11	-12	-1	-3	.	.	.	.
CCOc1ccccc1Nc1nnc(SC(C)C(=O)Nc2nc(-c3ccccc3)cs2)s1 (stereo not drawn)	8	2	7	75*	105*	-0.2	.	.	AML12 tox conf=7
COc1ccccc1C(O)(C(=O)N(NC(C)=O)c1ccccc1)c1ccccc1OC	0	-3	.	5	.	.	.	.
CC(C)CCOc1ccc(NC(=O)C2OC3OC(C)(C)OC3C3OC(C)(C)OC23)cc1 (stereo not drawn)	-8	-19	0	.	.	.	.	.
CC(C)(O)C#Cc1ccc(C(=O)N2CCCC(CNS(=O)(=O)c3cccs3)C2)o1 (stereo not drawn)	61*	-12	-1	-3	.	.	-9	3
CCCCn1c(=N)n(CCOc2ccc(C)cc2)c2ccccc21	73*	-1	-2	-13	.	.	-4	-3
N#C/C(=C/c1cn(-c2ccccc2)nc1-c1cccc(S(=O)(=O)N2CCOCC2)c1)C(=O)NCc1ccco1	99*	-11	-3	14	.	.	-8	1
C/C(=C1/SC(N2CCCC2)=NC1=O)c1ccc(Br)cc1	79*	-12	0	.	.	.	-12	-6
CC(=O)N1N=C(c2cccc(NS(C)(=O)=O)c2)CC1c1cccs1 (stereo not drawn)	-17	4	-3	15	.	.	.	.
Cc1ccc(C)c(N2CCN(c3ccncc3N)CC2)c1	55*	-4	1	-11	.	.	-3	-7
COc1ccc(C(=O)N2CCN(c3ccc(NC(=O)c4ccco4)cc3)CC2)cc1	-11	2	-2	9	.	.	.	.
